Activity calls are given as the source filed them. The rule behind the calls is not given here.
Tests used:
[1] = tested on: Bel-7402; experiment: Induction of apoptosis in human Bel7402 cells assessed as annexin-V positive cells at 1 uM after 72 hrs by Annexin-V/PI staining based flow cytometry relative to control; format: functional
In short: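 Bel7402 cells (10 000) cultured overnight, then exposed to compound at 1.0 or 5.0 μM, or vehicle, for 72 h. Harvested, stained with annexin-V APC and 7-AAD for 15 min. Apoptotic percentage measured by flow cytometry (APC ex 633/em 660 nm; 7-AAD ex 488/em 647 nm). Three separate assays, mean ± SD.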

[2] = tested on: Bel-7402; experiment: Induction of autophagy in human Bel7402 cells assessed as downregulation of LC3-I level at 1 to 5 uM after 24 to 72 hrs by Western blot analysis; format: functional, cell-based
In short: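 Bel7402 cells (1.5 × 10^5/mL) exposed to compound at indicated doses, or vehicle, for 24 or 72 h. Lysates (0.05 mg/lane) separated on 12% SDS-PAGE, blotted to nitrocellulose, blocked in 5% milk. Probed with anti-LC3, anti-p62 and anti-beclin-1, HRP secondary, chemiluminescent detection. Levels quantified relative to β-actin; three separate assays, mean ± SD.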

Structure (SMILES): COc1ccc(-c2nc(NCCCOc3ccc(/C=C/C(=O)NO)cc3OC)cc3c2[nH]c2ccccc23)cc1
- Activity [1]: 49.6%
- Activity [2]: Active

From ChEMBL document CHEMBL4376807, “Hydroxamic Acid Derivatives of β-Carboline/Hydroxycinnamic Acid Hybrids Inducing Apoptosis and Autophagy through the PI3K/Akt/mTOR Pathways” (J Nat Prod, 2019)
